What was measured:
Assay type in all cases: functional
Rattus norvegicus [1] = test: Percent decrease in Total cholesterol was determined after intraperitoneal uM/kg
How it was run: (§1)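 Hyperlipidemia induced in male Fischer-344 rats (230-280 g) by Triton WR 1339 in aqueous solution, 200 mg/kg ip. 1 h later the compound (28 or 56 µmol/kg, in saline) or saline alone was given ip; at 56 µmol/kg, dosing was twice in 24 h. After 24 h, aortic blood was drawn for plasma total cholesterol, LDL and triglycerides, expressed as % decrease. 4-6 rats per group; Student's t-test.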

Rattus norvegicus [2] = test: Percent decrease in Total Triglycerides was determined after intraperitoneal uM/kg; how it was run: as §1
Rattus norvegicus [3] = test: Percent decrease in Total Low density lipoproteins was determined after intraperitoneal uM/kg; Not significant; how it was run: as §1
Rattus norvegicus [4] = test: Percent decrease in Total Low density lipoproteins was determined after intraperitoneal administration of a dose of 56 uM/kg; how it was run: as §1
Rattus norvegicus [5] = test: Percent decrease in Total Triglycerides was determined after intraperitoneal administration of a dose of 56 uM/kg; how it was run: as §1
Rattus norvegicus [6] = test: Percent decrease in Total cholesterol was determined after intraperitoneal administration of a dose of 56 uM/kg; how it was run: as §1
Rattus norvegicus [7] = test: Percent decrease in Total Low density lipoproteins was determined after intraperitoneal uM/kg; how it was run: as §1
Rattus norvegicus [8] = test: Percent decrease in Total Low density lipoproteins was determined after intraperitoneal administration of a dose of 56 umol/kg; how it was run: as §1

| Structure (SMILES) | Decrease (Rattus norvegicus [1]) [%] | Decrease (Rattus norvegicus [2]) [%] | Decrease (Rattus norvegicus [3]) [%] | Decrease (Rattus norvegicus [4]) [%] | Decrease (Rattus norvegicus [5]) [%] | Decrease (Rattus norvegicus [6]) [%] | Decrease (Rattus norvegicus [7]) [%] | Decrease (Rattus norvegicus [8]) [%] |
| --- | --- | --- | --- | --- | --- | --- | --- | --- |
| CCCOC1(c2ccc(-c3ccccc3)cc2)CN2CCCCC2CO1.Cl (stereo unspecified) | 36 | 34 | 17 | – | – | – | – | – |
| CN1CCOC(O)(c2ccc(-c3ccccc3)cc2)C1.Cl (stereo unspecified) | – | – | – | 32 | 42 | 32 | – | – |
| CN1CC(O)(c2ccc(-c3ccccc3)cc2)OC2CCCCC21 (stereo unspecified) | 54 | 49 | – | – | – | – | 51 | – |
| OC1(c2ccc(-c3ccccc3)cc2)CN2CCCCC2CO1 (stereo unspecified) | 22 | 20 | – | – | – | – | 51 | – |
| CC(C)(Sc1cc(C(C)(C)C)c(O)c(C(C)(C)C)c1)Sc1cc(C(C)(C)C)c(O)c(C(C)(C)C)c1 [PROBUCOL] | – | – | – | 18 | 11 | 18 | – | – |
| CCOC1(c2ccc(-c3ccccc3)cc2)CN(C)CCO1.Cl (stereo unspecified) | – | – | – | 22 | 39 | 30 | – | – |
| CCCOC1(c2ccc(-c3ccccc3)cc2)CN(C)C2CCCCC2O1.Cl (stereo unspecified) | 50 | 41 | – | – | – | – | – | 28 |

Reference: ChEMBL document CHEMBL1133122, “Hypocholesterolemic and hypolipidemic activity of some novel morpholine derivatives with antioxidant activity” (J Med Chem, 2000)
